Bioassay records deposited in PubChem by Johns Hopkins Ion Channel Center.
KCNK3 block: human KCNK3 channel inhibition, primary screen; CHO-KCNK3 thallium flux, FluxOR fluorescence; hits give low values; 340,000 tested, 0.84% active; O14649; B-score at 10 µM;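 active = B-score under library mean minus 4 SD, starting fluorescence ratio at most library mean plus 5 SD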;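 note: more negative B-score means stronger inhibition of thallium flux through KCNK3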
KCNK9 block: blocks the human KCNK9 two-pore domain potassium channel; HEK293 KCNK9, FluxOR thallium flux fluorescence; hits give low values; B-score at 10 µM; 310,000 tested, 1.2% active; AID 488922;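 active = ratio B-score over 3 SD below the library mean, with starting fluorescence within 5 SD of its mean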;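 note: negative B-score means less thallium flux so channel inhibition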
KCNQ1 act: potentiates or activates the human KCNQ1 potassium channel. 310,000 tested, 0.35% active. B-score at 10 µM. AID 2648. CHO-K1 KCNQ1, thallium flux FluxOR fluorescence; hits give high values;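 active = fluorescence ratio B-score, a plate-corrected score, at least three library SD, with initial intensity B-score within 5 SD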
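Test system: CHO-K1 cells stably expressing KCNQ1 / Medium: assay buffer / Also added: depolarizing K+/Tl+ stimulus, K2SO4 and Tl2SO4 each 12.5 mM in 5x stock / Incubation: 90 min dye loading and 20 min compound exposure, both at room temperature / Signal: thallium influx via FluxOR fluorescence, kinetic imaging / Evaluation: B score of baseline-normalized fluorescence ratio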
hERG protect: shields human hERG channel from block by proarrhythmic agents; Q12809; CHO-hERG, FluxOR thallium flux, dofetilide IC70 present; activation (rescue from dofetilide block), less the hit threshold, % at 10 µM; 310,000 tested, 0.51% active; AID 1511;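 active = activation above the mean of controls blocked by dofetilide plus 5 SD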;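 note: thallium influx through hERG after potassium depolarization seen as dye fluorescence rise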
Target sequence (Q12809 whole entry, looked up): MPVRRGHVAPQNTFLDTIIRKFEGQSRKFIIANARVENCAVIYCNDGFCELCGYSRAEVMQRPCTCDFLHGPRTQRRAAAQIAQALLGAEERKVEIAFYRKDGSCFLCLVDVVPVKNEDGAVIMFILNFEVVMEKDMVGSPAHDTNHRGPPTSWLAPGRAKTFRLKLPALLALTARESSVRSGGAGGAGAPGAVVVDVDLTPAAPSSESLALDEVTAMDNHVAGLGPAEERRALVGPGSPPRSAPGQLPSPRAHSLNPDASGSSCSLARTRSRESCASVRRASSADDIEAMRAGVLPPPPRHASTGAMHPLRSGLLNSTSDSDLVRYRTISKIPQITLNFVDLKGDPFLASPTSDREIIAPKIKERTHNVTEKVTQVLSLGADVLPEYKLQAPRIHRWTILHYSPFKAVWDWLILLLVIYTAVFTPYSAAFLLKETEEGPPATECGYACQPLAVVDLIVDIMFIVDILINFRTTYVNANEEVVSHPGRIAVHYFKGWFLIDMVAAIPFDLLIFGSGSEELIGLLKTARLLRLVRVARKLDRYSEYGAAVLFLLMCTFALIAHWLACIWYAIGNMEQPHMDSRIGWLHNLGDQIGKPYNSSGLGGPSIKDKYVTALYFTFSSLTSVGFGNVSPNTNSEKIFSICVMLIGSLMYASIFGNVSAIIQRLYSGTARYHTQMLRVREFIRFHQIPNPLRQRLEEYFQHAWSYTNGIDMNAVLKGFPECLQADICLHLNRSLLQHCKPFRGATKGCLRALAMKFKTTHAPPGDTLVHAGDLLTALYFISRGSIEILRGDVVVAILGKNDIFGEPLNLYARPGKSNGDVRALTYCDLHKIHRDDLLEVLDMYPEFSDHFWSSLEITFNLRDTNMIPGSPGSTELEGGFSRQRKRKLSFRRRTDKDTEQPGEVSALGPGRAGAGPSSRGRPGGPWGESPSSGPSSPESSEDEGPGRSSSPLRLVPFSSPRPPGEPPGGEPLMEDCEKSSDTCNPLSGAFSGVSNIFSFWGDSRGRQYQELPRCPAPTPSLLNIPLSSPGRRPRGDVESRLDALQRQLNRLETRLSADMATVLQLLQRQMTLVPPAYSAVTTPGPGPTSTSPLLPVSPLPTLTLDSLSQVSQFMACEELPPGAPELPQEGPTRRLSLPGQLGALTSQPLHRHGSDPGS
KCNQ1 inh: human KCNQ1 channel inhibition. P51787. CHO-K1 KCNQ1, FluxOR thallium flux fluorescence; hits give high values. B-score at 10 µM. 310,000 tested, 1.3% active;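 active = compounds whose thallium flux B-score, printed positive for inhibition, exceeds three library SD while starting fluorescence stays within three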;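 note: channel opened by potassium depolarization with thallium stimulus after 20 min compound exposure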
Numbers stand for hits; 0 = inactive; - = no result shown. In the library only some 3.1% were active in any assay of this set; here they are far more common.

SMILES	KCNK3 block	KCNK9 block	KCNQ1 act	hERG protect	KCNQ1 inh
CC(=O)c1c(N2CCOCC2)[nH]c(-c2ccccc2)nc1=S	0	0	0	0	0
Cn1nc(C(F)(F)F)c(CN2CC(C)(C)C2=O)c1N1CCOCC1	0	0	0	5.0	0
N#CC1=C(N)C(C#N)(C#N)[C@H](c2ccoc2)[C@H]2CN(Cc3ccccc3)CC=C12	0	-8.78	0	0	0
CC1CCc2c(sc3nc(C4CC4)nc(N4CCN(C(=O)c5ccco5)CC4)c23)C1 (configuration not stated)	0	0	0	0	6
COc1ccc(-c2sc(Nc3ccccc3)n[n+]2-c2ccc(F)cc2)c(OC)c1OC	0	0	0	0	7
O=C(/C=C/c1ccc(Br)o1)NCc1ccccc1	0	-6.8	0	0	0
CN(CC(=O)NC1CCCc2ccccc21)C1CCCCC1 (configuration not stated)	0	0	0	0	0
CCOC(=O)c1cc(NC(=O)c2cccs2)ccc1N1CCOCC1	0	0	0	4.7	0
CC1CCCCC1NC(=O)Cn1nc(-c2ccccc2)ccc1=O (configuration not stated)	0	0	0	4.9	0
O=C(Nc1cccc([N+](=O)[O-])c1)NC1CCCCCCC1	0	0	0	0	7
CCN(CC)C(=O)OCCc1cc2ccccc2c(=O)o1	0	-	-	-	-
Cc1ccc(S(=O)(=O)NN2C(=O)/C(=C\c3ccc(Cl)cc3)SC2=S)cc1	0	0	0	0	0
CC(Sc1ccsc1[N+](=O)[O-])C(=O)NCc1ccco1 (configuration not stated)	0	-7.7	0	0	0
CC(C(=O)Nc1cccc(Br)c1)c1ccc([N+](=O)[O-])cc1 (configuration not stated)	0	0	0	0	6
CCCCc1nc2ccccc2c(=O)n1NC(=O)c1c(O)c2c(n(CC(C)C)c1=O)CCCC2	0	0	0	0	6
Cc1ccc(/C=C2\SC(=S)N(NS(=O)(=O)c3ccc(C)cc3)C2=O)cc1	0	0	27	0	0
COc1ccc(C)cc1NC(=O)C(OC(=O)CNC(=O)c1cc(C)cc(C)c1)c1ccccc1 (configuration not stated)	0	-8	0	0	0
Cc1cc(C)c(S(=O)(=O)N2CCOCC2)c(C)c1N(C)S(=O)(=O)c1ccccc1	0	0	0	0	0
CCCOc1ccc(NC(=O)CC2C(=O)N(Cc3ccccc3)C(=S)N2Cc2cccs2)cc1 (configuration not stated)	0	0	0	0	6
COc1ccc(OC)c2cc3ccccc3cc12	-12	-	-	-	-
OC(COCc1ccco1)CN1CCN(C(c2ccccc2)c2ccccc2)CC1 (configuration not stated)	0	0	0	0	0
Cc1ccccc1CN1C(=O)c2ccccc2Sc2ccc(C(=O)NCCN3CCOCC3)cc21	0	0	0	0	0
O=C(N/N=C/c1c(O)n(-c2ccc(Cl)cn2)c(=O)c2ccccc12)C1CC1	0	0	0	0	0
Brc1ccccc1-c1nnc(CSc2nncn2-c2ccccc2)o1	0	0	0	0	0
O=S(=O)(NCC(c1ccco1)N1CCN(c2ccccc2)CC1)c1ccc(F)cc1 (configuration not stated)	0	0	0	0	0
SMILES	KCNK3 block	KCNK9 block	KCNQ1 act	hERG protect	KCNQ1 inh
CCn1ncc(Cl)c1C(=O)Nc1cc(Cl)ccc1Cl	0	0	0	0	0
Cc1cc2cc(CNC(=O)c3ccc(C)c([N+](=O)[O-])c3)ccc2[nH]1	0	0	0	0	0
Cc1ccc(C)c(C(=O)COC(=O)c2cc([N+](=O)[O-])ccc2N2CCOCC2)c1	0	0	0	0	0
C[C@H](NC(=O)c1nc[nH]c1C(=O)N1CCc2ccccc2C1)C(=O)OCc1ccccc1	0	0	0	0	6
O=c1cc(CN2CCN(C/C=C/c3ccccc3)CC2)c2cc(O)c(-c3ccccc3)cc2o1	0	0	0	0	0
O=C(NNS(=O)(=O)c1ccc([N+](=O)[O-])cc1)c1ccc2ccccc2c1O	0	0	0	0	7
Cc1nc(C(=O)Nc2cc(Cl)ccc2Cl)nn1-c1cc(OC(C)C)c(Cl)cc1Cl	0	0	0	0	0
C=CCN(CC=C)C(=S)NC(=O)Cc1cccc2ccccc12	0	0	10	10	0
CCOC(=O)c1sc2nc(CSc3ccccc3)nc(N3CCC(C(N)=O)CC3)c2c1C	0	0	0	10	0
CCOC(=O)c1c(NC(=O)OC)sc2c1CCC2	0	0	0	0	0
COc1ccc(OCC(=O)NNC(=O)c2ccccc2OCc2c(C)noc2C)cc1	0	-7.5	0	0	0
Cc1ccc(S(=O)(=O)N2CCN(C(=O)c3ccc(Br)o3)CC2)c(C)c1	0	0	11	0	0
S=C(Nc1cccc(Cl)c1)NC1CC2CCCC(C1)N2C1CCCC1 (configuration not stated)	0	0	0	0	0
O=C(NC(=S)N1CCN(C/C=C/c2ccccc2)CC1)c1ccc(F)cc1	0	0	8	0	0
CCOC(=O)c1cccc(NC(=O)c2ccc(NC(=O)c3ccco3)cc2)c1	0	0	0	0	0
CCOC(=O)[C@@H]1[C@H]2COc3ccccc3[C@@H]2N2C(=O)N(c3ccccc3)C(=O)[C@@]12C	0	0	0	0	0
COc1cccc(C=NCC(C)N=Cc2cccc(OC)c2O)c1O (configuration not stated)	0	0	0	5.2	0
CCOC(=O)c1c(C)oc2cc(Br)c(OC)cc12	0	0	0	9.4	0
COC(=O)Nc1ccc(S(=O)(=O)N2CCCC(C(=O)NCC3CCCO3)C2)cc1 (configuration not stated)	0	-	-	-	-
COc1ccc(C)cc1NC(=S)NNC(=O)c1c(Br)cnn1C	0	0	0	7.0	0
Cc1ccc(-n2c(SCc3ccc([N+](=O)[O-])cc3)nc3ccccc3c2=O)cc1	0	0	0	0	0
Cc1cc(/C=C(/C#N)c2nc3ccccc3[nH]2)c(C)n1-c1cccc([N+](=O)[O-])c1	0	0	0	0	8
O=C(CC(Nc1ccccc1)C(=O)O)c1ccccc1 (configuration not stated)	0	0	0	0	0
Cc1cc(C)c(Nc2ncccc2C(=O)O)c(C)c1	0	0	0	5.8	0
CCC(Oc1ccccc1)C(=O)Nc1ccc(S(=O)(=O)N2CCOCC2)cc1 (configuration not stated)	0	0	0	5.0	0
CC(=O)c1c(N2CCCC2)[nH]c(-c2ccccc2)nc1=S	0	0	9	7.3	0
Cc1ccc(S(=O)(=O)/N=C2/NC(=O)/C(=C\c3cc(Br)cc(Br)c3O)S2)cc1	0	0	0	0	7
COc1ccc(CCC(=O)NCCOc2ccc(C)cc2)cc1	0	0	11	0	0
CC(C)(C)C(=O)CC(=O)Nc1ccc(Cl)c(N)c1	0	0	0	4.9	0
